Source: PMC5091360 (Science Advances, 2016)

Columns and labels:
PDGFR-β = settings: such as in the case of sunitinib and PDGFR-β; cited from earlier work
[1] = clinical studies; cited from earlier work
VEGF family = settings: cited from earlier work
VEGFR-1 [2] = settings: read-out: Kd, NRP-1 to VEGFR-1; cited from earlier work
human VEGFR-1 = experiment: FLISA binding assay, NRP-1 to VEGFR-1; settings: human NRP-1, FLISA
Method in brief: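 Human VEGFR-1 extracellular domain coated at 200 ng per well in PBS overnight at 4°C, then blocked with Odyssey blocking buffer. Wells incubated with NRP-1 or NRP-2 in PBS with 10% (v/v) DMSO and 10% blocking buffer, with or without peptide (100 μg/ml). Bound NRP detected with goat anti-NRP-1 or anti-NRP-2 serum (1:100), then IRDye 680LT anti-goat, by infrared scanning. Duplicate wells; ANOVA with Tukey.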

[3] = system: IgD2-3 domains from human VEGFR-3; experiment: phage PCAIWF binding to recombinant VEGFR-3 IgD2-3; settings: peptide 100 μg/ml; FLISA, duplicate wells
[4] = system: IgD2 domain from human VEGFR-3; experiment: phage PCAIWF binding to recombinant VEGFR-3 IgD2; settings: peptide 100 μg/ml; FLISA, duplicate wells
HUVECs = experiment: endothelial tube formation in Matrigel; format: cell-based, human; settings: peptide 500 μg/ml in Matrigel
Method in brief: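 HUVECs (1.5 × 10^4 per well) plated on Matrigel containing 1% DMSO, with or without peptide (500 μg/ml) in the gel. Cells kept in RPMI 1640 with VEGF-A (30 ng/ml) or VEGF-C (100 ng/ml). Tubes counted per field at 4× by bright-field microscopy. Triplicate wells; two independent experiments; Student's t test.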

[5] = system: ERK1/2 pathway in lymphatic endothelial cells (LECs); experiment: ERK1/2 phosphorylation in lymphatic endothelial cells; format: cell-based, human; settings: 10 min, 37°C
Method in brief: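 Human dermal lymphatic microvascular endothelial cells were cultured overnight in EBM2 with 2% FBS, then starved 18 h in EBM2 with 0.2% BSA. They were stimulated with VEGF-A, VEGF-C or FGF-1, with or without test peptide or scrambled peptide (30 μg/ml). Lysates were immunoblotted for total and phospho-ERK1/2 using infrared-dye secondaries, and the phospho/total intensity ratio was taken. Two experiments were run; ANOVA with Tukey.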

NRP-2 = experiment: phage binding assay, immobilized NRP-2; settings: 10^8 TU in 50 μl PBS, 2 hours, room temperature; triplicate plating
human VEGFR-3 = experiment: phage binding assay, immobilized human VEGFR-3; settings: 10^8 TU in 50 μl PBS, 2 hours, room temperature; control insertless phage Fd; colony count or phage-FLISA; triplicate plating
mouse VEGFR-3 = experiment: phage binding assay, immobilized mouse VEGFR-3; settings: 10^8 TU in 50 μl PBS, 2 hours, room temperature; control insertless phage Fd; colony count or phage-FLISA; triplicate plating
VEGFR-1 [6] = experiment: phage binding assay, immobilized VEGFR-1; settings: 10^8 TU in 50 μl PBS, 2 hours, room temperature; triplicate plating
VEGFR-2 = experiment: phage binding assay, immobilized VEGFR-2; settings: 10^8 TU in 50 μl PBS, 2 hours, room temperature; triplicate plating
NRP-1 = experiment: phage binding assay, immobilized NRP-1; settings: 10^8 TU in 50 μl PBS, 2 hours, room temperature; triplicate plating
rat NRP-2 = biological target: T1, rat NRP-2 (rat, UniProt O35276); experiment: ELISA
T1 sequence: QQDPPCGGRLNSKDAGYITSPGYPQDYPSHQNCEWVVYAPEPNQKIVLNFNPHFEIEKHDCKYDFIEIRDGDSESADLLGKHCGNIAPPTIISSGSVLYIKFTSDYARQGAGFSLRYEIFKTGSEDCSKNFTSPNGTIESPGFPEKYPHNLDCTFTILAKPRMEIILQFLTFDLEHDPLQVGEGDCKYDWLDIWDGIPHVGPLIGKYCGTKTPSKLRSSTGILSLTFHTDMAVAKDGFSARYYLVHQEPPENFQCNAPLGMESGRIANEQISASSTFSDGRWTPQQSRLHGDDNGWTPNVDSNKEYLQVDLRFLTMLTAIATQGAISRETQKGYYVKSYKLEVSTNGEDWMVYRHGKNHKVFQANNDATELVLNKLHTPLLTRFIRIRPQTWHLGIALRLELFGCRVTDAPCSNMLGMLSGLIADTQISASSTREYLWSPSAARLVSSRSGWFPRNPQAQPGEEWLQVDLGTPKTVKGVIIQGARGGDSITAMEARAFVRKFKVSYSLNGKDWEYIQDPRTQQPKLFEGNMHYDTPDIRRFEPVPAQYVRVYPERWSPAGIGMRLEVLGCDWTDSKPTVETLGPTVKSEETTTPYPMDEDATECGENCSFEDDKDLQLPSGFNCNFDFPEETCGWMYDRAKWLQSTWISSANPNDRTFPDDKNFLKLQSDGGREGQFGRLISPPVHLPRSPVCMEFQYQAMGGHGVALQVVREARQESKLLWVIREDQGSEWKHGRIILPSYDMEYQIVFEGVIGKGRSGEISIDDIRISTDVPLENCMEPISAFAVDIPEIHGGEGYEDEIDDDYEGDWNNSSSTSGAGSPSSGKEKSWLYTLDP

VEGFR-3 [7] = biological target: T2, VEGFR-3 (Mus musculus, UniProt P35917); experiment: competition assay, binding of phage WVCSGG to immobilized VEGFR-3; settings: VEGF-C or VEGF-A in competition
T2 sequence (P35917 25-770): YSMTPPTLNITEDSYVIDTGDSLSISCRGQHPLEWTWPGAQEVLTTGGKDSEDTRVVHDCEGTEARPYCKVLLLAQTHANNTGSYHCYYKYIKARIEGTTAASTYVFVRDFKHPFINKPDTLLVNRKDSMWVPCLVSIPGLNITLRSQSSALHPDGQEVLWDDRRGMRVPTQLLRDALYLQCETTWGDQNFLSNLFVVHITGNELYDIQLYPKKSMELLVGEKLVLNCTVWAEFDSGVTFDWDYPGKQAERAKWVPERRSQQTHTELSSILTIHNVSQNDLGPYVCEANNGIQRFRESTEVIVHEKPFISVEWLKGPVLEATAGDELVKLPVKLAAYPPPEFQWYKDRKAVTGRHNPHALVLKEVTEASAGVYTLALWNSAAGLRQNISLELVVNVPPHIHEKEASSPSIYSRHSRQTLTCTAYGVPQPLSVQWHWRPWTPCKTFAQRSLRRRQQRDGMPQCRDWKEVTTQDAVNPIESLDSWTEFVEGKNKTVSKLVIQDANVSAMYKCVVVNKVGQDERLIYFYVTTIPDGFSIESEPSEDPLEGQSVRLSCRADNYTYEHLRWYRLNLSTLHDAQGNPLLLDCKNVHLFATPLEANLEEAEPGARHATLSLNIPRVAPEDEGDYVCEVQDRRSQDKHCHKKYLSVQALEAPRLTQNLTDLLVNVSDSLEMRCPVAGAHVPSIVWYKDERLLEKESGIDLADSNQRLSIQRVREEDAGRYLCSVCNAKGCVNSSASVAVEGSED

VEGFR-3 [8] = biological target: T2, VEGFR-3; experiment: competition assay, binding of phage PCAIWF to immobilized VEGFR-3; settings: VEGF-A or VEGF-C (10 ng/ml); triplicate plating
[9] = system: IgD2 domain from human VEGFR-3; experiment: VEGF-C binding to recombinant VEGFR-3 IgD2; settings: FLISA, no peptide, duplicate wells
[10] = system: IgD2-3 domains from human VEGFR-3; experiment: VEGF-C binding to recombinant VEGFR-3 IgD2-3; settings: FLISA, no peptide, duplicate wells

In the case of `CCN(CC)CCNC(=O)c1c(C)[nH]c(/C=C2\C(=O)Nc3ccc(F)cc32)c1C` [sunitinib], the side effects (PDGFR-β) is listed as “cardiotoxicity”.

For “aflibercept: ligand-binding domain of VEGFR-1 fused to an Ig constant region”, the “clinical efficacy in ophthalmology” value [1] is given as “better efficacy compared to bevacizumab and ranibizumab” and the “VEGF family members targeted” value (VEGF family) is given as “will target multiple members of the VEGF family (VEGF-A, VEGF-B, and PlGF) but will miss others (VEGF-C and VEGF-D)”.

For “NRP-1: neuropilin-1, co-receptor for VEGF”, the Kd (VEGFR-1 [2]) is given as roughly 1.8 nM and the “NRP-1 binding to VEGFR-1” value (human VEGFR-1) is given as “strong interaction”.

With IFCAPW the “inhibition of phage PCAIWF binding to IgD2-3 by synthetic peptide” value [3] was “not by the control peptide”, the “inhibition of phage PCAIWF binding to IgD2 by synthetic peptide” value [4] was “not by the control peptide” and the “inhibition of tube formation, VEGF-A stimulated (in words)” value (HUVECs; VEGF-A 30 ng/ml) was “not by the control scramble peptide”. For the same molecule, the “inhibition of tube formation, VEGF-C stimulated (in words)” value (HUVECs; VEGF-C 100 ng/ml) was “not by the control scramble peptide”, the “effect on FGF-1 induced phosphorylation of ERK1/2” value ([5]; FGF-1 100 ng/ml, peptide 30 μg/ml) was “no effect on this downstream signaling event” and the “effect on VEGF-A induced phosphorylation of ERK1/2” value ([5]; VEGF-A 100 ng/ml, peptide 30 μg/ml) was “no effect on this downstream signaling event”. The “effect on VEGF-C induced phosphorylation of ERK1/2” value ([5]; VEGF-C 100 ng/ml, peptide 30 μg/ml) was “no effect on this downstream signaling event”.

For PCAIWF [phage PCAIWF], the “phage binding to NRP-2” value (NRP-2) was “not to the other receptors, VEGFR-1 and VEGFR-2 (Fig. 1, C and D), including the two other non-RTKs, NRP-1 and NRP-2”, the “phage binding to human VEGFR-3” value (human VEGFR-3) was “both phages bound to mouse and human VEGFR-3” and the “phage binding to mouse VEGFR-3” value (mouse VEGFR-3) was “both phages bound to mouse and human VEGFR-3”. The “phage binding to VEGFR-1” value (VEGFR-1 [6]) was “not to the other receptors, VEGFR-1 and VEGFR-2”, the “phage binding to VEGFR-2” value (VEGFR-2) was “not to the other receptors, VEGFR-1 and VEGFR-2” and the “phage binding to NRP-1” value (NRP-1) was “not to the other receptors, VEGFR-1 and VEGFR-2 (Fig. 1, C and D), including the two other non-RTKs, NRP-1 and NRP-2”.

B1: human VEGFR-1 extracellular domain (Fc fusion) (Fc fusion)
chain: SKLKDPELSLKGTQHIMQAGQTLHLQCRGEAAHKWSLPEMVSKESERLSITKSACGRNGKQFCSTLTLNTAQANHTGFYSCKYLAVPTSKKKETESAIYIFISDTGRPFVEMYSEIPEIIHMTEGRELVIPCRVTSPNITVTLKKFPLDTLIPDGKRIIWDSRKGFIISNATYKEIGLLTCEATVNGHLYKTNYLTHRQTNTIIDVQISTPRPVKLLRGHTLVLNCTATTPLNTRVQMTWSYPDEKNKRASVRRRIDQSNSHANIFYSVLTIDKMQNKDKGLYTCRVRSGPSFKSVNTSVHIYDKAFITVKHRKQQVLETVAGKRSYRLSMKVKAFPSPEVVWLKDGLPATEKSARYLTRGYSLIIKDVTEEDAGNYTILLSIKQSNVFKNLTATLIVNVKPQIYEKAVSSFPDPALYPLGSRQILTCTAYGIPQPTIKWFWHPCNHNHSEARCDFCSNNEESFILDADSNMGNRIESITQRMAIIEGKNKMASTLVVADSRISGIYICIASNKVGTVGRNISFYITDVPNGFHVNLEKMPTEGEDLKLSCTVNKFLYRDVTWILLRTVNNRTMHYSISKQKMAITKEHSITLNLTIMNVSLQDSGTYACRARNVYTGEEILQKKEITIRDQEAPYLLRNLSDHTVAISSSTTLDCHANGVPEPQITWFKNNHKIQQEPGIILGPGSSTLFIERVTEEDEGVYHCKATNQKGSVESSAYLTVQGTSDKSNLE
B1: binds (rat NRP-2).

B2: VEGF-C: VEGF family member, recombinant human ligand (protein)
chain: AHYNTEILKSIDNEWRKTQCMPREVCIDVGKEFGVATNTFFKPPCVSVYRCGGCCNSEGLQCMNTSTSYLSKTLFEITVPLSQGPKPVTISFANHTSCRCMSKLDVYRQVHSIIRR
In the case of B2, the “inhibition of phage WVCSGG binding to VEGFR-3 by growth factor” value (VEGFR-3 [7]) is reported as “binding of phage WVCSGG to VEGFR-3 is also inhibited by VEGF-C”, the “inhibition of phage PCAIWF binding to VEGFR-3 by growth factor” value (VEGFR-3 [8]) is reported as “Only VEGF-C prevents the binding of phage PCAIWF to the receptor (Fig. 2A) in a dose-dependent manner” and the “VEGF-C binding to IgD2” value [9] is reported as “binds to both recombinant ligand-binding domains IgD2”. The “VEGF-C binding to IgD2-3” value [10] was “binds to both recombinant ligand-binding domains IgD2 (Fig. 2F) and IgD2-3” and the “phosphorylation of ERK1/2 upon growth factor stimulation” value ([5]; growth factor 100 ng/ml, 1% DMSO, heparin 10 U/ml) was “phosphorylation of ERK1/2 increases”.
